Experimental data: ChEMBL document CHEMBL1132938, “Novel synthetic oleanane and ursane triterpenoids with various enone functionalities in ring A as inhibitors of nitric oxide production in mouse macrophages” (J Med Chem, 2000); call rule not given here

How the values were obtained:
Format in all cases: functional
Mus musculus [1] = species on record: Mus musculus; test: 50 percent inhibitory concentration of compound to inhibit nitric oxide production induced by IFN-gamma in mouse macrophages
Summary of the method: (§1)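 Peritoneal macrophages from female CD-1 mice (5-10 weeks old) were harvested 4 days after ip injection of 2 mL 4% thioglycollate. Cells were seeded at 2×10^5/well and incubated 48 h with 20 ng/mL recombinant mouse IFN-γ, with or without compound (DMSO, final ≤0.1%). Compounds were tested over 0.1 pM–1 μM (10-fold) or 0.01–40 μM (4-fold). Nitrite in the supernatant was measured by Griess reagent at 550 nm against a sodium nitrite standard, in triplicate. Values are the average of two experiments.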

Mus musculus [2] = species on record: Mus musculus; test: 50 percent inhibitory concentration of compound to inhibit nitric oxide production induced by IFN-gamma in mouse macrophages (Not active below 1 uM); summary of the method: as §1
Mus musculus [3] = species on record: Mus musculus; test: 50 percent inhibitory concentration of compound to inhibit nitric oxide production induced by IFN-gamma in mouse macrophages (Toxic above 1 uM); summary of the method: as §1
Mus musculus [4] = species on record: Mus musculus; test: (§2) Percent inhibition of nitric oxide production induced by IFN-uM concentration; set-up: concentration or dose not given beside the values
Mus musculus [5] = species on record: Mus musculus; test: 50 percent inhibitory concentration of compound to inhibit nitric oxide production induced by IFN-gamma in mouse macrophages (Not active below 10 uM); summary of the method: as §1
Mus musculus [6] = species on record: Mus musculus; test: 50 percent inhibitory concentration of compound to inhibit nitric oxide production induced by IFN-gamma in mouse macrophages (Toxic above 10 uM); summary of the method: as §1
Mus musculus [7] = species on record: Mus musculus; test: as §2
Mus musculus [8] = species on record: Mus musculus; test: 50 percent inhibitory concentration of compound to inhibit nitric oxide production induced by IFN-uM); summary of the method: as §1

Row | Structure (SMILES) | IC50 (Mus musculus [1]) [µM] | Inhibition (Mus musculus [4]) [%] | other results
1 | C[C@@H]1CC[C@]2(C(=O)O)CC[C@]3(C)C(=CC[C@@H]4[C@@]5(C)C=C(C#N)C(=O)C(C)(C)[C@@H]5CC[C@]43C)C2[C@H]1C (stereo partly specified) | 6.2 |  | 
2 | CC1(C)CC[C@]2(C(=O)O)CC[C@]3(C)C(=CC[C@@H]4[C@@]5(C)C=C(C=O)C(=O)C(C)(C)[C@@H]5CC[C@]43C)C2C1 (stereo partly specified) |  |  | IC50 (Mus musculus [2]): Not active below 1 uM; IC50 (Mus musculus [3]): Not active below 1 uM
3 | COC(=O)[C@]12CCC(C)(C)CC1C1=CC[C@@H]3[C@@]4(C)C=CC(=O)C=C4CC[C@@]3(C)[C@]1(C)CC2 (stereo partly specified) | > 40 |  | 
4 | C[C@@H]1CC[C@]2(C(=O)O)CC[C@]3(C)C(=CC[C@@H]4[C@@]5(C)C=CC(=O)C(C)(C)[C@@H]5CC[C@]43C)C2[C@H]1C (stereo partly specified) | 13 | 41 | 
5 | COC(=O)[C@]12CC[C@@H](C)[C@H](C)C1C1=CC[C@@H]3[C@@]4(C)C=C(C#N)C(=O)C(C)(C)[C@@H]4CC[C@@]3(C)[C@]1(C)CC2 (stereo partly specified) | 5.1 |  | 
6 | CC1(C)CC[C@]2(C(=O)O)CC[C@]3(C)C(=CC[C@@H]4[C@@]5(C)C=CC(=O)C=C5CC[C@]43C)C2C1 (stereo partly specified) | 13 |  | 
7 | C[C@@H]1CCC2(C(=O)O)CC[C@]3(C)C(=CC[C@@H]4[C@@]5(C)CC[C@H](O)C(C)(C)[C@@H]5CC[C@]43C)C2[C@H]1C (stereo partly specified) |  | 0 | IC50 (Mus musculus [5]): Not active below 10 uM; IC50 (Mus musculus [6]): Not active below 10 uM
8 | COC(=O)C12CCC(C)(C)CC1C1=CC[C@@H]3[C@@]4(C)C=CC(=O)C(C)(C)[C@@H]4CC[C@@]3(C)[C@]1(C)CC2 (stereo partly specified) | 31 | 19 | 
9 | CC(=O)OC[C@]12CCC(C)(C)CC1C(=O)[C@](C)([C@]1(C)CC[C@H]3C(C)(C)[C@@H](OC(C)=O)CC[C@]3(C)[C@H]1CC=O)CC2 (stereo partly specified) |  |  | Inhibition (Mus musculus [7]): 52%
10 | COC(=O)[C@]12CCC(C)(C)CC1C1=CC[C@@H]3[C@@]4(C)C=C(C=O)C(=O)C(C)(C)[C@@H]4CC[C@@]3(C)[C@]1(C)CC2 (stereo partly specified) |  |  | IC50 (Mus musculus [2]): Not active below 1 uM; IC50 (Mus musculus [8]): Not active below 1 uM
